Reference: ChEMBL document CHEMBL1146374, “Clubbed triazoles: a novel approach to antitubercular drugs” (Eur J Med Chem, 2007)
In brackets after ≈: the same amount, converted by molar mass.

What was measured:
Staphylococcus aureus = assay: Antibacterial activity against Staphylococcus aureus at 50 to 100 uM after 24 hrs by well diffusion method; type: functional
Procedure, shortened: (§1)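 Agar well diffusion: nutrient agar plates with 10 mm wells cut by sterile cork borer; 24-h subcultured bacteria swabbed onto the plates from nutrient broth. Compounds were dissolved in chloroform and added to wells at […]. Gentamycin served as the standard antibiotic.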

[1] = system: Mycobacterium tuberculosis; assay: (§2) Antituberculosis activity against Mycobacterium tuberculosis H37Rv by Microplate Alamar Blue Assay; type: functional
Procedure, shortened: (§3)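 MIC against M. tuberculosis H37Rv (ATCC 27294) in BACTEC 12B medium by broth microdilution (MABA). Primary actives were retested at lower concentrations. MIC is the lowest concentration giving a […] fluorescence reduction versus controls. Fluorescent compounds were run in the BACTEC 460 radiometric system. Rifampin was the reference.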

[2] = system: Mycobacterium tuberculosis; assay: as §2; type: functional; procedure, shortened: as §3; remark: listed apart in the source
Pseudomonas aeruginosa = assay: Antibacterial activity against Pseudomonas aeruginosa at 50 to 100 uM after 24 hrs by well diffusion method; type: functional; procedure, shortened: as §1
[3] = Cytotoxicity against Vero-C1008 cells at 6.25 to 50 ug/ml; type: cell-based; conditions: chlorocebus sabaeus
Procedure, shortened: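 Vero-C-1008 cells were exposed to compounds at several concentrations across 6.25–50 µg/ml. Cytotoxicity was read out by neutral red uptake.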

[4] = system: Mycobacterium tuberculosis; assay: Growth inhibition of Mycobacterium tuberculosis H37Rv at 6.25 ug/ml by Microplate Alamar Blue Assay; type: functional; conditions: read-out: GI
Procedure, shortened: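 Primary single-concentration screen against M. tuberculosis H37Rv (ATCC 27294) in BACTEC 12B medium by MABA broth microdilution, read as % inhibition. Compounds that fluoresce were tested in the BACTEC 460 radiometric system. More than 95% inhibition was the activity cutoff.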

Escherichia coli = assay: Antibacterial activity against Escherichia coli at 50 to 100 uM after 24 hrs by well diffusion method; type: functional; procedure, shortened: as §1
Salmonella typhi = assay: Antibacterial activity against Salmonella typhi at 50 to 100 uM after 24 hrs by well diffusion method; type: functional, Salmonella enterica subsp. enterica serovar Typhi
Procedure, shortened: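 Agar well diffusion on nutrient agar plates; wells cut with a 10 mm sterile cork borer. Plates swabbed with 24-h subcultured bacteria from nutrient broth. Compounds dissolved in chloroform and added to wells at a range of concentrations. Gentamycin was the standard.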

| SMILES | zone of inhibition (Staphylococcus aureus) [mm] | MIC [1] [µg/mL] | MIC [2] [µM] | zone of inhibition (Pseudomonas aeruginosa) [mm] | Activity [3] | inhibition of growth at 6.25 µg/mL [4] [%] | zone of inhibition (Escherichia coli) [mm] | Inhibition (Salmonella typhi) [%] |
| --- | --- | --- | --- | --- | --- | --- | --- | --- |
| N#CCSc1nnc(Cc2csc(NC(=O)c3ccccc3)n2)n1NC(=O)c1ccccc1 | 26 | < 6.25 | 3.13 (≈ 1.49 µg/mL) | 24 | Non-toxic | 100 | 22 | 18 |
| NNC(=O)CSc1nnc(Cc2csc(NCCC(=O)O)n2)n1NC(=O)c1ccccc1 | 20 | < 6.25 | 6.25 (≈ 2.98 µg/mL) | 18 | Non-toxic | 96 | 14 | 12 |
| CC(=O)Nc1nc(Cc2nnc(S)n2N)cs1 | 18 | < 6.25 | 6.25 (≈ 1.69 µg/mL) | 16 | Non-toxic | 100 | 15 | 14 |
| O=C(CSc1nnc(Cc2csc(NC(=O)c3ccccc3)n2)n1NC(=O)c1ccccc1)N/N=C/c1ccccc1 | 32 | < 6.25 | 0.39 (≈ 0.233 µg/mL) | 30 | Non-toxic | 98 | 30 | 27 |
| O=C(O)CCNc1nc(Cc2nnc(SCC(=O)N/N=C\c3ccccc3)n2NC(=O)c2ccccc2)cs1 | 18 | < 6.25 | 3.13 (≈ 1.77 µg/mL) | 12 | Non-toxic | 98 | 14 | 12 |
| NNC(=O)CSc1nnc(Cc2csc(NC(=O)c3ccccc3)n2)n1NC(=O)c1ccccc1 | 33 | < 6.25 | 6.25 (≈ 3.18 µg/mL) | 34 | Non-toxic | 100 | 30 | 29 |
| NNC(=O)CSc1nnc(Cc2csc(NC(=O)CCl)n2)n1NC(=O)c1ccccc1 | 16 | < 6.25 | 3.13 (≈ 1.51 µg/mL) | 16 | Non-toxic | 98 | 12 | 14 |
